Calls of active or inactive are those of the source. No cut-off for these calls is given here. Where a SMILES comes first, the peptide text is derived from it. [ ]: non-standard residue; d: D form. Tic = O=C(O)[C@@H]1Cc2ccccc2CN1; Cha = N[C@@H](CC1CCCCC1)C(=O)O
Columns and labels:
[1] = target: Delta-type opioid receptor (Rattus norvegicus, UniProt P33533); experiment: Displacement of [3H]Ile5,6-deltorphin from delta opioid receptor in Wistar rat brain membrane; format: cell membranes
In short: (§1)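 Wistar rat brain membranes in 50 mM Tris·HCl pH 7.4 with 200-300 µg protein. Tritiated ligand at 0.5-1 nM, with fresh unlabeled peptide at 10^-12 to 10^-5 M, for 45 min at 35 °C. Stopped by rapid GF/C filtration and ice-cold buffer washes, then scintillation counting. Nonspecific binding defined with 10 µM naloxone. Duplicates, repeated two or three times, mean ± SEM.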

Mu-type opioid receptor = Mu-type opioid receptor (Rattus norvegicus, UniProt P33535); experiment: Displacement of [3H]DAMGO from mu opioid receptor in Wistar rat brain membrane; format: cell membranes; in short: as §1
[2] = target: Delta-type opioid receptor (Homo sapiens) (UniProt P41143); experiment: Activity at human delta opioid receptor expressed in CHO cells by [35S]GTP-gamma-S binding assay; format: functional, cell-based
[3] = target: Mu-type opioid receptor (Cavia porcellus) (UniProt P97266); conditions: Ileum
[4] = target: Delta-type opioid receptor (Mus musculus) (UniProt P32300); conditions: Vas deferens
[5] = target: Mu-type opioid receptor (Cavia porcellus) (UniProt P97266); conditions: Ileum; remark: listed apart in the source

Sequence of Delta-type opioid receptor (Homo sapiens) (P41143 whole entry): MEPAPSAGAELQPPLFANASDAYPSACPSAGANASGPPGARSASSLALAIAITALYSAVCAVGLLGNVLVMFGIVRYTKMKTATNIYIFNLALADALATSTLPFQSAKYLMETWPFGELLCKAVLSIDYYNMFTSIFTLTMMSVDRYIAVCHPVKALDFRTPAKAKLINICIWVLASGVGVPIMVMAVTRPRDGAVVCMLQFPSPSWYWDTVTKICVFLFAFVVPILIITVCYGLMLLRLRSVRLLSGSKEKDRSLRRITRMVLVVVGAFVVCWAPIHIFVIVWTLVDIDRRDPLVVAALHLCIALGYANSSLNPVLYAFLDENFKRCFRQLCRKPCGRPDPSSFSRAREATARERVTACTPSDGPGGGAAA
Sequence of Mu-type opioid receptor (P33535 whole entry): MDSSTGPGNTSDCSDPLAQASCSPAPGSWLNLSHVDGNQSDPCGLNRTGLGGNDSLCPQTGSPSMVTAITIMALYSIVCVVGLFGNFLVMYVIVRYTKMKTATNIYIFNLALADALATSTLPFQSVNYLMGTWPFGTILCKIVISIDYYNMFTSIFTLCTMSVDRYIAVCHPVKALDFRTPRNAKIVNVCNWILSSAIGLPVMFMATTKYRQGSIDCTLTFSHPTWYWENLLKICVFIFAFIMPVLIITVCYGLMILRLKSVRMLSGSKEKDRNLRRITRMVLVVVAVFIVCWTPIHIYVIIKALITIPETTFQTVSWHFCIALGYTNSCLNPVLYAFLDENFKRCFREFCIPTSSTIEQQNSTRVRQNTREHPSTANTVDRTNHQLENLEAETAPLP
Sequence of Mu-type opioid receptor (Cavia porcellus) (P97266 whole entry): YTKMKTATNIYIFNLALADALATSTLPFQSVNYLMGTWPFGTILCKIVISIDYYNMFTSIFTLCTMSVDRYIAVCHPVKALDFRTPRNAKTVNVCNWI
Sequence of Delta-type opioid receptor (Mus musculus) (P32300 whole entry): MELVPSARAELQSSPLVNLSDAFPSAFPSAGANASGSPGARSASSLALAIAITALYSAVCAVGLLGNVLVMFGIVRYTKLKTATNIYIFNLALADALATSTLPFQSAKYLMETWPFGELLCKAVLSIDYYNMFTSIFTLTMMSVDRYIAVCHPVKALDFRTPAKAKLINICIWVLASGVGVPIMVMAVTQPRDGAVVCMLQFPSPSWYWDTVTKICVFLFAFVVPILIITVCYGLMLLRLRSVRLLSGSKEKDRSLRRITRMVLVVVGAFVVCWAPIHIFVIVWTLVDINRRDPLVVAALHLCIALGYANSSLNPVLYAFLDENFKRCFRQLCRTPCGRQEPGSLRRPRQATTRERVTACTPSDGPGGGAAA
Sequence of Delta-type opioid receptor (P33533 whole entry): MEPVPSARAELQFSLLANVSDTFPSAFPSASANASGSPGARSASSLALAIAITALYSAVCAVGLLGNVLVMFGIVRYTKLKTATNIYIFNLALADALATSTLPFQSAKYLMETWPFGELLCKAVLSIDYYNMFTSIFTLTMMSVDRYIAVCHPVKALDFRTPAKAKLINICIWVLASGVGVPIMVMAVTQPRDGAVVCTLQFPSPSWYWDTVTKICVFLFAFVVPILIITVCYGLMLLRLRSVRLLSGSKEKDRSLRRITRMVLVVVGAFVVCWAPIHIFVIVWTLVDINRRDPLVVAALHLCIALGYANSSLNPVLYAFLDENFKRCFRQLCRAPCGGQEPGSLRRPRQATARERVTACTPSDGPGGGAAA

Compound	Ki [1]	Ki (Mu-type opioid receptor)	Activity [2]	Ke [3]	Ke [4]	further results
Cc1cc(O)cc(C)c1C[C@H](N)C(=O)N1Cc2ccccc2C[C@H]1C(=O)N[C@H](C(=O)N[C@@H](Cc1ccccc1)C(=O)O)[C@@H](C)C1CCCCC1	0.48 nM	1400 nM	–	–	–	–
Cc1cc(O)cc(C)c1C[C@H](N)C(=O)N1Cc2ccccc2CC1C(=O)N[C@@H](C(=O)N[C@@H](Cc1ccccc1)C(=O)O)[C@H](C)C1CCCCC1 (stereo partly drawn)	–	–	inactive	290 nM	0.55 nM	–
Cc1cc(O)cc(C)c1C[C@H](N)C(=O)N1Cc2ccccc2C[C@H]1C(=O)N[C@@H](C(=O)N[C@@H](Cc1ccccc1)C(N)=O)[C@@H](C)C1CCCCC1	7 nM	200 nM	–	–	–	–
Cc1cc(O)cc(C)c1C[C@H](N)C(=O)N1Cc2ccccc2CC1C(=O)N[C@@H](C(=O)N[C@@H](Cc1ccccc1)C(N)=O)[C@H](C)C1CCCCC1 (stereo partly drawn)	–	–	inactive	670 nM	1.7 nM	–
Cc1cc(O)cc(C)c1C[C@H](N)C(=O)N1Cc2ccccc2CC1C(=O)N[C@H](C(=O)N[C@@H](Cc1ccccc1)C(=O)O)[C@@H](C)C1CCCCC1 (stereo partly drawn)	–	–	inactive	970 nM	0.24 nM	–
Cc1cc(O)cc(C)c1C[C@H](N)C(=O)N1Cc2ccccc2C[C@H]1C(=O)N[C@H](C(=O)N[C@@H](Cc1ccccc1)C(N)=O)[C@@H](C)C1CCCCC1	4 nM	330 nM	–	–	–	–
Cc1cc(O)cc(C)c1C[C@H](N)C(=O)N1Cc2ccccc2C[C@H]1C(=O)N[C@H](C(=O)N[C@@H](Cc1ccccc1)C(=O)O)[C@H](C)C1CCCCC1	2 nM	280 nM	–	–	–	–
N[C@@H](Cc1ccc(O)cc1)C(=O)N1Cc2ccccc2C[C@H]1C(=O)N[C@@H](CC1CCCCC1)C(=O)N[C@@H](Cc1ccccc1)C(=O)O (H-Y[Tic][Cha]F-OH)	0.61 nM	3600 nM	–	–	0.44 nM	–
Cc1cc(O)cc(C)c1C[C@H](N)C(=O)N1Cc2ccccc2CC1C(=O)N[C@H](C(=O)N[C@@H](Cc1ccccc1)C(N)=O)[C@H](C)C1CCCCC1 (stereo partly drawn)	–	–	inactive	–	0.68 nM	IC40 [5]: 110 nM
Cc1cc(O)cc(C)c1C[C@H](N)C(=O)N1Cc2ccccc2CC1C(=O)N[C@@H](C(=O)N[C@@H](Cc1ccccc1)C(N)=O)[C@@H](C)C1CCCCC1 (stereo partly drawn)	–	–	inactive	120 nM	1.94 nM	–
Cc1cc(O)cc(C)c1C[C@H](N)C(=O)N1Cc2ccccc2C[C@H]1C(=O)N[C@@H](C(=O)N[C@@H](Cc1ccccc1)C(=O)O)[C@@H](C)C1CCCCC1	1.5 nM	55 nM	–	–	–	–
Cc1cc(O)cc(C)c1C[C@H](N)C(=O)N1Cc2ccccc2C[C@H]1C(=O)N[C@@H](C(=O)N[C@@H](Cc1ccccc1)C(=O)O)[C@H](C)C1CCCCC1	2 nM	580 nM	–	–	–	–
NC(=O)[C@H](Cc1ccccc1)NC(=O)[C@H](Cc1ccccc1)NC(=O)[C@@H]1Cc2ccccc2CN1C(=O)[C@H](N)Cc1ccc(O)cc1	–	–	–	–	18 nM	Ke [5]: 1700 nM
Cc1cc(O)cc(C)c1C[C@H](N)C(=O)N1Cc2ccccc2C[C@H]1C(=O)N[C@@H](C(=O)N[C@@H](Cc1ccccc1)C(N)=O)[C@H](C)C1CCCCC1	13 nM	290 nM	–	–	–	–
Cc1cc(O)cc(C)c1C[C@H](N)C(=O)N1Cc2ccccc2C[C@H]1C(=O)N[C@H](C(=O)N[C@@H](Cc1ccccc1)C(N)=O)[C@H](C)C1CCCCC1	4.1 nM	170 nM	–	–	–	–
Cc1cc(O)cc(C)c1C[C@H](N)C(=O)N1Cc2ccccc2CC1C(=O)N[C@H](C(=O)N[C@@H](Cc1ccccc1)C(=O)O)[C@H](C)C1CCCCC1 (stereo partly drawn)	–	–	inactive	–	0.81 nM	IC30 [5]: 150 nM
Cc1cc(O)cc(C)c1C[C@@H](N)C(=O)N1Cc2ccccc2C[C@H]1C(=O)N[C@@H](Cc1ccccc1)C(=O)N[C@@H](Cc1ccccc1)C(=O)O	–	–	–	–	0.2 nM	–
Cc1cc(O)cc(C)c1C[C@H](N)C(=O)N1Cc2ccccc2CC1C(=O)N[C@@H](C(=O)N[C@@H](Cc1ccccc1)C(=O)O)[C@@H](C)C1CCCCC1 (stereo partly drawn)	–	–	inactive	19 nM	0.11 nM	–
Cc1cc(O)cc(C)c1C[C@H](N)C(=O)N1Cc2ccccc2CC1C(=O)N[C@H](C(=O)N[C@@H](Cc1ccccc1)C(N)=O)[C@@H](C)C1CCCCC1 (stereo partly drawn)	–	–	inactive	340 nM	0.77 nM	–
N[C@@H](Cc1ccc(O)cc1)C(=O)N1Cc2ccccc2C[C@H]1C(=O)N[C@@H](Cc1ccccc1)C(=O)N[C@@H](Cc1ccccc1)C(=O)O (H-Y[Tic]FF-OH)	–	–	–	–	4.8 nM	Ke [5]: > 10000 nM
